Reference: the RNAGym collection of RNA variant scans (doi:10.1101/gad.245936.114)
Variants at the floor of the assay were thinned out.

B1: tRNA (parent)
chain: CUCUCGGUAGCCAAGUUGGUUUAAGGCGCAAGACUUUAAUUUAUCACUACGAAAUCUUGAGAUCGGGCGUUCGACUCGCCCCCGGGAGAUUUUUUCCUCGAGCAA

Variants of: B1
Assay: nonsense suppression (GFP-seq) (ratio to wild type); higher = more function; SUP4oc tRNA, yeast GFP reporter sort-seq
Method in brief: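 Yeast carrying genome-integrated SUP4oc tRNA variants from a library with ~3% random mutations were grown in raffinose/galactose medium with 80 mg/L adenine. Each strain also carried a galactose-driven GFP ochre reporter and RFP. Cells were sorted into GFP/RFP bins, and each bin was Illumina-sequenced (phred ≥30). Nonsense suppression (GFPSEQ) is the bin median GFP/RFP, weighted by each variant's estimated cell share per bin, relative to wild-type SUP4oc; variants needed ≥100 reads and ≥30 cells.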

| Variant | nonsense suppression |
| --- | --- |
| CUCUCGGUAGCCAAGUUGGUUUAAGGCGCAAGACUUUAAUUUAUCACUACGAAAUCUUGAGAUCGGGCGUUCCACACGCCCCCGGGAGAUUUUUUCCUCGAGCAA | ≤ 0.026 |
| CUCUCGGUAGCCAAGUUGGUUUAAGGCGCAAGACUUUAAUUUAUCACUACGAAAUCCAGAGCUCGGGCGUUCGACUCGCCCCCGGGAGAUUUUUUCCUCGAGCAA | ≤ 0.026 |
| CUCUCGGUAGCUCAGUUGGCUUAAGGCGCAAGACUUUAAUUUAUCACUACGAAAUCUUGCGAUCGGGCGUUCGACUCGCCCCCGAGAGAUUUUUUCCUCGAGCAA | ≤ 0.026 |
| CUCUCGGUAGCCAAGUUGGUUGAAGGCGCAAGACUUUAAUUUAUCACUACGAAAUCUUGAGAUCGGGCGUUCGACUCGCCCUCGGGAGAUUUUUUCCUCGAGCAA | 0.913 |
| CUCUCGGUAGCCAGGUUGGUUUAAGGCGCAAGACCUUAAUUUAUCACUACGAAAUCUUGAGAUCGGGCGUUCGACUCGCCCCCGGGAGAUUUUUUCCUCGAGCAA | ≤ 0.026 |
| CUCUCGGUAGCCAAGUUGGUUUAAGGCGCAAGACUUUAAUUUAUCACUACGAAAUCUUGGGAUCGGGCGUUCGACUCGCCCCCGUGAGAUUUUUUCCUCGAGCAA | 0.138 |
| CUCACGGUAGCCAAGUUGGUUUAAGGCGCAAGACUUUAAUUUAUCACUACGAAAUCUUGAGAUCGGGCGUUCGACUUGCCCCCGGGAGAUUUUUUCCUCGAGCAA | 0.0506 |
| CUCUCGGUAGCCAAGUUGGUUGAAGGCGCAAGACUUUAAUUUAUCACUACGAAAUCUUGAGAUCGGGCGUUCGACUCGCCCCCGUGAGAUUUUUUCCUCGAGCAA | 0.796 |
| CUCUCGGUAGCCAAGUUGGUUUAAGGCGCACGACUUUAAUUUAUCACUACGAAAUCUUGUGAUCGGGCGUUCGACUCGCCCCCGGGAGAUUUUUUCCUCGAGCAA | 0.222 |
| CUCUCGGUUGCCAAGUUCGUUUAAGGCGCAAGACUUUAAUUUAUCACUACGAAAUCUUGAGAUCGGGCGUUCGACUCGCCCCCGGGAGAUUUUUUCCUCGAGCAA | ≤ 0.026 |
| CUUUCUGUAGCCAAGUUGGUUUAAGGCGCAAGACUUUAAUUUAUCACUACGAAAUCUUGAGAUCGGGCGUUCGACUCGCCCCCGGGAGAUUUUUUCCUCGAGCAA | 0.0343 |
| CUCGCGGUAGCCAAGUUGGUUUAAGGCGCAAGACUUUAAUUUAUCACUACGAAAUCUUGAGAUCGGGCGUUCGGCUCGCCCCCGGGAGAUUUUUUCCUCGAGCAA | 0.0287 |
| CUCUCGGUAGCCAAGUUGGUUGAAUGCGCAAGACUUUAAUUUAUCACUACGAAAUCUUGAGAUCGAGCGUUCGACUCGCCCCCGGGAGGUUUUUUCCUCGAGCAA | ≤ 0.026 |
| CUCUCGGUGGCCAAGUUGGUUUAAGGCGCAAGACUUUAAUUUAUCACUACGAAAUCUUGAGAUCGGGCGUUGGACGCGCCCCCGGGAUAUUUUUUCCUCGAGCAA | ≤ 0.026 |
| CUCUCGGUAGCCAAGUUGGUUUAAGGCGCUAGACUUUAAUUUAUCACUACGAAAUCUUGAGAUCGGGCCUUUGACUCGCCCCCGGGAGAUUUUUUCCUCGAGCAA | ≤ 0.026 |
| CUCUCGAUAGCCAAGUUGGUUUACGGCGCAAGACUUUAAUUUAUCACUACGAAAUCUUGAGAUCGGGCGUUCGACUCGCCCCCGGGAGAUUUUUUCCUCGAGCAA | 0.123 |
| CUGUCGGUAGCCAAGUUGGUUUAAGGCGCAAGACUUUAAUUUAUCACUACGAAAUCUUAAGAUCGGGCGUUCGACUCUCCCCCGGGUGAUUUUUUCCUCGAGCAA | ≤ 0.026 |
| CUCUCGGUAGUCAAGUUGGUUUAAGGCGCGUGACGUUAAUUUAUCACUACGAAAUCUUGAGAUCGGCCGUUCGACCCGCCCCCGGGAGAUUUUUUCCUCGAGCAA | ≤ 0.026 |
| CUCUAGUUAGCCAAGUUGGGUUAAGGCGCAAGACUUUAAUUUAUCACUACGAAAUCUUGAGAUCGGGCGUUCGUCUCGCCCCCGGGAGAUUUUUUCCUCGAGCAA | ≤ 0.026 |
| CUCUCGGUUGCCAAGUUGGUUUAAGGCGCAAGACUUUAAUUUAUCACUACGAAGUCUUGAGAUCGGGCGUUCGACUCGCCCCCGGGAGAUUUUUUCCUCGAGCAA | 0.0306 |
| CUCUAGGUAGCCAGGUUGGUUUAAGGCGCAAGACUUUAAUUUAUCACUACGAAAUCUUGAGAUCGGGCGUUCGACUCGCCCCCGGGAGAUUUUUUCCUCGAGCAA | ≤ 0.026 |
| CUCUCGGUAGCCAAGUUGGUUUUAGGCGCAACACUUUAAUUUAUCACUACGAAAUCCUGAGAUCGGGCGUUCGACUCGCCACCGGGAGAUUUUUUCCUCGAGCAA | ≤ 0.026 |
| CUCUCGGUAGCCAAGUUGGUUUAAGGCGCAUGACUUUAAUUUAUCACUACGAAACCUUGAGAUCGGGCGUUCGACUCGCCCCCGGGAGAUUUUUUCCUCGAGCAA | 0.0547 |
| CUCUCGGUAGCCUAGGUGGUUUAAGGCGCAAGUCUUUAAUUUAUCACUACGAAAUCUUGAGAUCGGGCGUUCGACUCGCCCCCGGGAGAUUUUUUCCUCGAGCAA | 0.0384 |
| CUCUCGGUAGCUAAGUUGGUAUAAGGCGCAGGACUUUAAUUUAUCACUACGAAAUCUUGAGAUCGGGCGUUCGACUCGCCCCCGGGAGAUUUUUUCCUCGAGCAA | 0.214 |
| CUCUCGGGAGCCAAGUUGGUUUAAGGUGCAAGACUUUAAUUUAUCACUACGAAAUCUUGAGAUCGGGCGUUCGACUCGCCCCCGGGAGAUUUUUUCCUCGAGCAA | ≤ 0.026 |
| CUCUCGGUAGCCAAGUUGGGUGAAGGCGCAAGACUUUAAUUUAUCACUACGAAAUCUUGAGAUCGGGCGUUCGACUCGCCCCCGGGAGAUUUUUUCCUCGAGCAA | 1.06 |

| Variant | nonsense suppression |
| --- | --- |
| CUCUCGGUAGCCAAGUUGGUUAAAGGCGCAAGACUUUAAUUUAUCACUACGAAACCUUGAGAUCGGGCGUUCGACUCGCCCCCGGGAGAUUUUUUCCUCGAGCAA | 0.377 |
| CUCUCGGUAGCCAAGUAGGUUUAAGGCACAAGACUUUAAUUUAUCACUACGAAAUCUUGAGAUCGGGCGUUCGACUCGCCCCCGAGAGAUUUUUUCCUCGAGCAA | 1.02 |
| CUUUCGGUAGCCAAGUUGGUUUAAGGGGCAAGACUUUAAUUUAUCACUACGAAAUCUUGAGAUCGGGCGUUCGACUCGCCCCCGGGAGAUUUUUUCCUCGAGCAA | 0.0543 |
| CUCUCGGUAGCCAAGUUGGUUUCAGGCGCAAGACUUUAAUUUAUCACUACGAAAUCUUCACAUCGGGCGUUCGACUCGCCCCCGGGAGAUUUUUUCCUCGAGCAA | ≤ 0.026 |
| CUCUCGGUAGCCAAGUUGGUUUAAGGCGCUAGACUUUAAUUUAUCACUACGAAAUCUAGAGAUCGGGCGUUCGACUCGCCCCCGGGAGAUUUUUUCCUCGAGCAA | 0.89 |
| UUCUCCGUAUCCAAGUUGGUUUAAGGCGCAAGACUUUAAUUUAUCACUACGAAAUCUCGAGAUCGGGCGUUCGACUCGCCCCCGGGAGAUUUUUUCCUCGAGCAA | ≤ 0.026 |
| CUCUCGGUAGCCAAGUUGGUUUAAGGCGCAAGGCUUUAAUUUAUCACUACGAAAUCUUGAGAUCGGGCGUUCGAAUCGCCCCCGGGAGAUUUUUUCCUCGAGCAA | 0.235 |
| CUCUCGAUAGCCAAGUUGGUUUAAGGCGCAAGACUUUAAUUUAUCACUACGAAAUCUUGAGAUCGGGCGUUCGACCCGCCCCCGGGAUAUUUUUUCCUCGAGCAA | ≤ 0.026 |
| CUCUCGGUAGCCAAGUUGGUUUAAGGCGCAUGACUUUAAUUUAUCACUACGAAAUCUUGAGAUCGGGCGUUCUACUCGCCCCCGGGAGAUUUUUUCCUCGAGCAA | ≤ 0.026 |
| CUUUCGGUAGCCAAGUUGGUUCAAGGCGCAAGACUUUAAUUUAUCACUACGAAAUCUUGAGAUCGGGCGUUCGACUCGCCCCCGGGAGAUUUUUUCCUCGAGCAA | 0.304 |
| CUCUCGGUAGCCAAGUUGGUUUAAGACGCAAGACUUUAAUUUAUCACUACGAAAUCUUGAGAUCAGGCGUUCGACUCGCCCCCGGAAGAUUUUUUCCUCGAGCAA | ≤ 0.026 |
| CUCUCGGUAGCCAAGUUGGUUUAAGGGGCAAGACUUUAAUUUAUCACUACGAAAUCUUGAGAUCGGGCGUUCGACUCGCCGCCGGGAGAUUUUUUCCUCGAGCAA | ≤ 0.026 |
| CUCUCGGUAGCCAAGUUGGUUUAAGGCGCAAGACUUUAAUUUAUCACUACGAAAUCCUGAGAUCGUGCGUUCGACUCGCCACCGGGAGAUUUUUUCCUCGAGCAA | ≤ 0.026 |
| CUCUCGGUAGCCAAGUUGGUUUAAGGCGCAGGACUUUAAUUUAUCACUACGAAAUCUUGAGAUCGGGCGUUCAACUCGCCCCCGGGAGAUUUUUUCCUCGAGCAA | 0.366 |
| CUCUCGGUAGUCAAGUUGGUUUAAGGCGCAAGACUUUAAUUUAUCACUACGAAAUCUUGAGAUCGGGCGUUCGACUCGCCCCCGCGGGAUUUUUUCCUCGAGCAA | ≤ 0.026 |
| CUCUCGGUCGCCAAGUUGGUUUAAGGCGCAAGAUUUUAAUUUAUCACUACGAAAUCUGGAGAUCGGGCGUUCGACUCCCCCCCGGGAGAUUUUUUCCUCGAGCAA | ≤ 0.026 |
| CUCUAGGUAGCCAAGUUUGUUUAAGGCGCAAGACUUUAAUUUAUCACUACGAAAUCUUGAGAUCGGGCGUUCGACCCGCCCCCGGAAGAUUUUUUCCUCGAGCAA | ≤ 0.026 |
| CUCUCGGUAGCCAAGUUGGUUUAAGGCGCAAGACUUUAAUUUAUCACUACGAAAUCUGGAGAUCGUGCGUUCGAAUCGCCCCCGGGAGAUUUUUUCCUCGAGCAA | ≤ 0.026 |
| CUCUCGGUAGCCAAGUUGGUUUACGGCGCAAGACUUUAAUUUAUCACUACGAAAUCUUGAGAUCGGUCGUUCGACUCGCCCCCGGGAGAUUUUUUCCUCGAGCAA | 0.0289 |
| CUCUCGGUAGCCAAGUUGGUAUAAGGCGCAAGACUUUAAUUUAUCACUACGAAUUCUUGAGAUCGGGCGUUCGACCCGCCCCCGGGAGAUUUUUUCCUCGAGCAA | 0.751 |
| CUCCCGGUAGACAAGUUGGUUUAAGGCGCAAGGCUUUAAUUUAUCACUACGAAAUCUUGAGAUCGGGCGUUCGUCUCGCCCCCGGGAGAUUUUUUCCUCGAGCAA | ≤ 0.026 |
| UUUUCGGUAGCCAAGUUGGUUUAAGGCGCAAGACUUUAAUUUAUCACUACGAAAUCUUGAGAUGGGGCUUUCGACUCGCCCCCGGGAGAUUUUUUCCUCGAGCAA | ≤ 0.026 |
| CUCUCGGUAUCCCAGUUGGUUUAAGGCGCAAGACUUUAAUUUAUCACUACGAAAUCUUGAGAUCGGGCGUUCGACUCGCCCCCGGGAGAUUUUUUCCUCGAGCAA | 0.0296 |
| CUCUCGGUAGCCAGGUUGGUUUAAGGCGCAAGACUUUAAUUUAUCACUACGAAAUCUUGAGAUAAGGCGUUCGACUCGCCCCCGGGAGAUUUUUUCCUCGAGCAA | ≤ 0.026 |
| CUCUCGGUAGCCAAGUUGGUAUAAGGCGCGAGACUUUAAUUUAUCACUACGAAAUCUUGAGAUCGGGCGUUCGACUCGCCCCCGGGAGAUUUUUUCCUCGAGCAA | 0.42 |
| CUCUCGGUAGCCAAGUUCGUUUAAGGCGCAAGACUUUAAUUUAUCACUACGAAAUCUUGAAAUCGGGCGUUCGACUCGCCCCCGGGAGAUUUUUUCCUCGAGCAA | ≤ 0.026 |
| CUCUCGGUAGCCCAGUUGGUUUAAGGCGCAAGACUUUAAUUUAUCACUACGAAAUCUUGCGAUCGGGCGUUCGACUCGCCCCCGGGAGAUUUUUUCCUCGAGCAA | 0.29 |
